Source: publication PMC9324959 (Angewandte Chemie (International Ed. in English), 2022)

System: not listed separately
Assay: Cytotoxicity assay
Format: cell-based
Conditions: human, HeLa cells
Procedure, shortened: (§1)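 Where cells were clearly affected but the curve could not be fitted, the value was flagged. "n/a" marks no effect under the conditions tested.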

SMILES | IC50 at 72 h [µM]
CC(=O)Nc1ccc(-c2csc(Nc3cccc(Cl)c3)n2)cc1 [Compound 20] | 19
CC(=O)Nc1ccc(-c2csc(Nc3ccccc3F)n2)cc1 [Compound 8] | > 80
CC(=O)Nc1ccc(-c2csc(Nc3ccccc3C(F)(F)F)n2)cc1 [Compound 17] | 71
CCC(=O)Nc1ccc(-c2csc(Nc3cccc(F)c3)n2)cc1 [Compound 11, N-[4-[2-(3-fluoroanilino)thiazol-4-yl]phenyl]propanamide] | 38
CC(=O)Nc1ccc(-c2csc(Nc3ccc(F)cc3)n2)cc1 [Compound 10] | > 80
COc1cccc(Nc2nc(-c3ccc(NC(C)=O)cc3)cs2)c1 [Compound 22] | 43
CC(=O)Nc1ccc(-c2csc(Nc3ccccc3C)n2)cc1 [Compound 14] | 59
CC(=O)Nc1ccc(-c2csc(Nc3cccc(C)c3)n2)cc1 [Compound 15] | 37
CC(C)C(=O)Nc1ccc(-c2csc(Nc3cccc(F)c3)n2)cc1 [Compound 12] | 34
CC(=O)Nc1ccc(-c2csc(Nc3cccc(O)c3)n2)cc1 [Compound 21] | 50
O=C(Nc1ccc(-c2csc(Nc3cccc(F)c3)n2)cc1)C1CC1 [Compound 13] | 38
CC(=O)Nc1ccc(-c2csc(Nc3ccccc3)n2)cc1 [Compound 4] | 48

System: HeLa cells
Assay: Cytotoxicity assay
Format: cell-based
Conditions: under the conditions used
Procedure, shortened: as §1

SMILES | cytotoxicity (in words)
CC(=O)Nc1ccc(-c2csc(Nc3ccc(C(F)(F)F)cc3)n2)cc1 [Compound 19] | abrogated activity
CC(=O)Nc1ccc(-c2csc(NC(=O)c3ccccc3)n2)cc1 [Compound 6] | not cytotoxic
